Data set [1] can be described thus: Solubility of the compound in 10 % DMSO/Water. The format is physicochemical.
Data set [2] deals with HCT-116. Nature of the data set: Antiproliferative activity against human HCT116 cells after 3 days by WST-1 assay. The format is functional, cell-based. To be noted: HCT-116, 72 h. The gist of the method:
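HCT116 human colon cancer cells exposed to compounds for 3 days; growth read by WST-1 assay; IC50 derived from triplicate assays.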

The test system of data set [3] is HCT-116. The data set is described as follows: Induction of cell cycle arrest in human HCT116 cells assessed as accumulation at G2/M phase at 10 uM after 48 hrs by flow cytometry (reference value: 5.4 %). The format is functional. The gist of the method: (§1)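 HCT116 cells (1.0 × 10^6) were plated for 24 h, then exposed to compound for 24 or 48 h, with 0.1% DMSO as control. DNA staining used a BD Cycletest Plus DNA reagent kit, and phase percentages (subG1, G0/G1, S, G2/M) were scored; data representative of three independent experiments.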

Data set [4] concerns HCT-116. The data set is described as follows: Induction of cell cycle arrest in human HCT116 cells assessed as accumulation at G0/G1 phase at 10 uM after 24 hrs by flow cytometry (reference value: 74.2 %). The format is functional. The gist of the method:
as §1

Data set [5] concerns Mus musculus. The data set is described as follows: Toxicity in human HCT116 cells xenografted in BALB/c- nu.nu mouse assessed as relative body weight change at 45 mg/kg, po administered every alternate days for 14 days measured up to day 16. On the set-up: dose 45 mg/kg, route oral. The data set is classed as organism-based, HCT-116. The following applies: in vivo, 336 h. The gist of the method:
(§2)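 Nude mice bearing HCT116 xenografts of 90–110 mm3, grouped as vehicle (0.1% Tween 80, n = 6) or treated (n = 7); oral dosing at 45 or 80 mg/kg on days 0, 2, 4, 6, 8, 10, 12 and 14. Tumor volume and body weight followed over 16 days; tumor effect given as T/C; two-tailed Student t-test versus control, with standard errors shown.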
On the technique in general: In xenograft studies the graft and the host belong to different species.

Data set [6] deals with HCT-116. Nature of the data set: Induction of cell cycle arrest in human HCT116 cells assessed as accumulation at SubG1 phase at 10 uM after 24 hrs by flow cytometry (reference value: 5.7 %). The format is functional. The gist of the method:
as §1

In data set [7] the test system is HCT-116. The data set is described as follows: Induction of cell cycle arrest in human HCT116 cells assessed as accumulation at S phase at 10 uM after 48 hrs by flow cytometry (reference value: 10.4 %). The data set is classed as functional. The gist of the method:
as §1
For orientation: Flow cytometry measures light scatter and fluorescence of single cells or particles in a stream.

Data set [8] is described as follows: Cmax in BALB/c mouse at 45 mg/kg, po by HPLC-ESI-MS/MS analysis. The format is ADME, organism-based. To be noted: in vivo. On the set-up: dose 45 mg/kg, route oral.
The next data set addresses Histone deacetylase 2 (Homo sapiens, UniProt Q92769). Nature of the data set: Inhibition of HDAC2.
The test system of data set [9] is HCT-116. The data set is described as follows: Induction of cell cycle arrest in human HCT116 cells assessed as accumulation at S phase at 10 uM after 24 hrs by flow cytometry (reference value: 10.6 %). The data set is classed as functional. The gist of the method:
as §1

In data set [10] the test system is HCT-116. Nature of the data set: Antitumor activity against human HCT116 cells xenografted in BALB/c nu/nu mouse assessed as suppression of tumor growth at 80 mg/kg, po administered every alternate days for 14 days measured up to 16 days relative to control. The format is functional. The gist of the method: as §2
Data set [11] concerns HCT-116. The data set is described as follows: Antitumor activity against human HCT116 cells xenografted in BALB/c nu/nu mouse assessed as suppression of tumor growth at 45 mg/kg, po administered every alternate days for 14 days measured up to day 16 relative to control. The format is functional. The gist of the method: as §2
A short description of data set [12]: Half life in BALB/c mouse at 45 mg/kg, po by HPLC-ESI-MS/MS analysis. To be noted: in vivo. More on the design: dose 45 mg/kg, route oral. The format is ADME, organism-based.
Data set [13] can be described thus: Tmax in BALB/c mouse at 45 mg/kg, po by HPLC-ESI-MS/MS analysis. On the set-up: dose 45 mg/kg, route oral. The format is ADME, organism-based. The following applies: in vivo.
Data set [14] relates to HCT-116. The data set is described as follows: Induction of cell cycle arrest in human HCT116 cells assessed as accumulation at SubG1 phase at 10 uM after 48 hrs by flow cytometry (reference value: 2.3 %). The format is functional. The gist of the method: as §1
Data set [15] deals with HCT-116. Nature of the data set: Induction of cell cycle arrest in human HCT116 cells assessed as accumulation at G2/M phase at 10 uM after 24 hrs by flow cytometry (reference value: 9.5 %). The format is functional. The gist of the method: as §1
The subject of data set [16] is Mus musculus. The data set is described as follows: Toxicity in human HCT116 cells xenografted in BALB/c nu/nu mouse assessed as relative body weight change at 80 mg/kg, po for 14 days measured up to day 16. The data set is classed as organism-based, HCT-116. On the set-up: dose 80 mg/kg, route oral. To be noted: in vivo, 336 h. The gist of the method: as §2
The test system of data set [17] is HCT-116. The data set is described as follows: Induction of cell cycle arrest in human HCT116 cells assessed as accumulation at G0/G1 phase at 10 uM after 48 hrs by flow cytometry (reference value: 81.9 %). The format is functional. The gist of the method:
as §1

The next data set has as its target Histone deacetylase 1 (Homo sapiens, UniProt Q13547). The data set is described as follows: Inhibition of HDAC1.

In brackets after ≈: the same amount, converted by molar mass.

Sequence of Histone deacetylase 1 (Q13547 whole entry): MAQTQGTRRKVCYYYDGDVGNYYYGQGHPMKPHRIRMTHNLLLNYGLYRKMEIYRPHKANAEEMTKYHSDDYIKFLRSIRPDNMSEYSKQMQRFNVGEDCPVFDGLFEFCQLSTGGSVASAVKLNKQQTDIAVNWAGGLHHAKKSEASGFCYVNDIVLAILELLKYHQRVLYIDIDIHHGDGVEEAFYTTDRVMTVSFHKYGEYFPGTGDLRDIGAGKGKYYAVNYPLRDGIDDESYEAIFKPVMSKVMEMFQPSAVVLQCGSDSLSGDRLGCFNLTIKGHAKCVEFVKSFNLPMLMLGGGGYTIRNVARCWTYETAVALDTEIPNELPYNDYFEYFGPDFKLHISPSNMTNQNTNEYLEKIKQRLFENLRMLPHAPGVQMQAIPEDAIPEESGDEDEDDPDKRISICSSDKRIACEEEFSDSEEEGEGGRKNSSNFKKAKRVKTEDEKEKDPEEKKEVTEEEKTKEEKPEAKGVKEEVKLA
Sequence of Histone deacetylase 2 (Q92769 whole entry): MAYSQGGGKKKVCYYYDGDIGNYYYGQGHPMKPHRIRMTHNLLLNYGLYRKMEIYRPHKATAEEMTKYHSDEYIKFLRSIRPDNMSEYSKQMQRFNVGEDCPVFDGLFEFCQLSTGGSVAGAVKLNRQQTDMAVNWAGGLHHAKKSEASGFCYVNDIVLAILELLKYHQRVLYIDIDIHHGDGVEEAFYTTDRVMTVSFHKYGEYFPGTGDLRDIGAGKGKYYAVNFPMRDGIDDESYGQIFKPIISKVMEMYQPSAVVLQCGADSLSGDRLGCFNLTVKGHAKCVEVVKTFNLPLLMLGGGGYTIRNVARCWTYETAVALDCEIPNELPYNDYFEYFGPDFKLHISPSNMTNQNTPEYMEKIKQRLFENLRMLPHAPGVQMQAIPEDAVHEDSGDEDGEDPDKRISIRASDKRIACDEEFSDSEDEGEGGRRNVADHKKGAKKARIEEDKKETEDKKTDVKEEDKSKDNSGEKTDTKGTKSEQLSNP

Broadly, the solubility is the dissolved amount per volume that the medium holds. As a reminder, the IC50 is the midpoint of a concentration-inhibition curve. The low end stands for greater potency, the high end for weaker potency. For orientation: Cmax means the peak of the concentration-time curve. What is called T/C is the result in the treated group divided by that in the control group, in per cent. A word on the half-life: it is the time needed for the level to fall by half in the phase considered. Read a low half-life as fast loss. By Tmax is commonly meant the time from dosing to the highest level. Regarding `CCN1CCN(C(=O)NCc2ccc(C(=O)Nc3cc(-c4cccs4)ccc3N)cc2)C(=O)C1=O`, the solubility in data set [1] was determined as 600 µg/mL (≈ 1220 µM). For the same molecule, the IC50 came out at 510 nM in the data set on HCT-116 [2], 670 nM at Histone deacetylase 2 and 50 nM against Histone deacetylase 1. Moreover, the Activity in the data set on HCT-116 [3] is recorded as 20.5%; in the data set on HCT-116 [4], 71.5%; in the data set on Mus musculus [5], “Non-toxic”; in the data set with HCT-116 [6], 2.3%; in the data set on HCT-116 [7] it was 2.8%; in the data set with HCT-116 [9], 3.8%. The Activity is 1.4% in the data set on HCT-116 [14], 22.4% in the data set with HCT-116 [15], “Non-toxic” in the data set with Mus musculus [16] and 75.3% in the data set with HCT-116 [17]. The highest level in data set [8] (Cmax) was 8.3 µM. Moreover, the T/C in the data set with HCT-116 [10] was determined as 47%; in the data set with HCT-116 [11], 60%. Also, the half-life in [12] was 2.2 h. Also, the Tmax in data set [13] was found to be 1 h.

Regarding `CN1CCN(C(=O)NCc2ccc(C(=O)Nc3cc(-c4cccs4)ccc3N)cc2)CC1`, the concentration in solution in data set [1] (solubility) came to 1000 µg/mL (≈ 2220 µM). Also, the IC50 amounted to 530 nM with HCT-116 [2], 800 nM against Histone deacetylase 2 and 80 nM on Histone deacetylase 1.

Molecule `Nc1ccc(-c2cccs2)cc1NC(=O)c1ccc(CN(CCO)Cc2ccc3c(c2)OCO3)cc1` registered a solubility in [1] below 100 µg/mL. For the same molecule, the IC50 turned out to be 490 nM in the data set with HCT-116 [2], 740 nM against Histone deacetylase 2 and 60 nM against Histone deacetylase 1.

As for `Nc1ccc(-c2cccs2)cc1NC(=O)c1ccc(CNC(=O)N2CCOCC2)cc1`, the IC50 in the data set on HCT-116 [2] was 440 nM; on Histone deacetylase 2, 880 nM; against Histone deacetylase 1, 100 nM.

As to `CCC(=O)NCc1ccc(C(=O)Nc2cc(-c3cccs3)ccc2N)cc1`, the concentration in solution in [1] (solubility) came to 500 µg/mL (≈ 1320 µM). Besides, the IC50 in the data set on HCT-116 [2] is 560 nM; on Histone deacetylase 2, 470 nM; against Histone deacetylase 1, 40 nM. The Activity in the data set on HCT-116 [3] is reported as 20.8%; in the data set on HCT-116 [4], 79.5%; in the data set on HCT-116 [6] it was 4.6%; in the data set with HCT-116 [7], 2.8%; in the data set on HCT-116 [9], 5.2%; with HCT-116 [14], 1.4%. Also, the Activity with HCT-116 [15] was determined as 10.7%; in the data set on HCT-116 [17] it was 75%.

With `Nc1ccccc1NC(=O)c1ccc(CN(CCO)Cc2ccc3c(c2)OCO3)cc1`, in [1], the solubility was determined as 200 µg/mL (≈ 477 µM). Further, the IC50 with HCT-116 [2] turned out to be 1200 nM; against Histone deacetylase 2, 3360 nM; on Histone deacetylase 1, 1170 nM.

Regarding `Nc1ccccc1NC(=O)c1ccc(CNC(=O)OCc2cccnc2)cc1` [ENTINOSTAT], the IC50 in the data set with HCT-116 [2] was 760 nM. The Activity with HCT-116 [3] was 5.5%; in the data set with HCT-116 [4], 72.7%; in the data set with Mus musculus [5], “Toxic”; with HCT-116 [6], 8.8%; with HCT-116 [7] it was 2.2%; in the data set on HCT-116 [9], 4.9%. Moreover, the results for the Activity in the data set on HCT-116 [14], in the data set on HCT-116 [15] and in the data set on HCT-116 [17] were 30.2%, 13.6% and 62.1%, respectively. The T/C with HCT-116 [11] turned out to be 51%.

The values are drawn from ChEMBL document CHEMBL1955769 (Bioorg Med Chem Lett, 2012).
